Data published in ChEMBL document CHEMBL4834420, “Projected Dose Optimization of Amino- and Hydroxypyrrolidine Purine PI3Kδ Immunomodulators” (J Med Chem, 2021).
pIC50: −log10 of the molar value.

Key:
[1] = Protein binding in Wistar Han rat plasma; type: ADME, cell-free; conditions: read-out: PPB (converted)
[2] = Protein binding in human plasma; type: ADME, cell-free; conditions: read-out: PPB (converted)
[3] = Intrinsic clearance in Wistar Han rat at 0.5 mg/kg, iv or 1 mg/kg, po; type: ADME, organism-based; conditions: in vivo
[4] = target: Cytochrome P450 2D6 (Homo sapiens, UniProt P10635); assay: Inhibition of CYP2D6 (unknown origin); type: ADME
[5] = target: T1, Cytochrome P450 2C8 (Homo sapiens, UniProt P10632); assay: Inhibition of CYP2C8 (unknown origin); type: ADME
T1 sequence (P10632 whole entry): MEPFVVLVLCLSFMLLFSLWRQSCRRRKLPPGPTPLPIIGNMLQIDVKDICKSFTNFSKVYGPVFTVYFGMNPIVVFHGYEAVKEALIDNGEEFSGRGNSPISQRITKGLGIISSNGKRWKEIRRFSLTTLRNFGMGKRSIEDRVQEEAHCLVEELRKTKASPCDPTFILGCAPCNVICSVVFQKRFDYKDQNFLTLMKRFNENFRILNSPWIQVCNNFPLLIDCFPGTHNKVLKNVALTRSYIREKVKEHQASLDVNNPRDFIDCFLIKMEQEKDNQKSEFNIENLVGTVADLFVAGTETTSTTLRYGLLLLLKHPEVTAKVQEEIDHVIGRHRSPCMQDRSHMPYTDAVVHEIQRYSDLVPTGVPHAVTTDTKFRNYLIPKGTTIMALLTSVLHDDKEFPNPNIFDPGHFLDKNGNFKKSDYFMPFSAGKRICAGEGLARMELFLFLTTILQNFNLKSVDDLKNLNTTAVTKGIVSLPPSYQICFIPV

[6] = Trough plasma concentration Brown Norway rat at 30 mg/kg, po; type: ADME, organism-based; conditions: in vivo, read-out: Cmin
[7] = AUC in C57BL/6 mouse at 100 mg/kg; type: ADME, organism-based; design: dose 100 mg/kg; conditions: in vivo
[8] = Inhibition of rat PI3Kdelta
[9] = target: T2, Cytochrome P450 2B6 (Homo sapiens, UniProt P20813); assay: Inhibition of CYP2B6 (unknown origin); type: ADME
T2 sequence (P20813 whole entry): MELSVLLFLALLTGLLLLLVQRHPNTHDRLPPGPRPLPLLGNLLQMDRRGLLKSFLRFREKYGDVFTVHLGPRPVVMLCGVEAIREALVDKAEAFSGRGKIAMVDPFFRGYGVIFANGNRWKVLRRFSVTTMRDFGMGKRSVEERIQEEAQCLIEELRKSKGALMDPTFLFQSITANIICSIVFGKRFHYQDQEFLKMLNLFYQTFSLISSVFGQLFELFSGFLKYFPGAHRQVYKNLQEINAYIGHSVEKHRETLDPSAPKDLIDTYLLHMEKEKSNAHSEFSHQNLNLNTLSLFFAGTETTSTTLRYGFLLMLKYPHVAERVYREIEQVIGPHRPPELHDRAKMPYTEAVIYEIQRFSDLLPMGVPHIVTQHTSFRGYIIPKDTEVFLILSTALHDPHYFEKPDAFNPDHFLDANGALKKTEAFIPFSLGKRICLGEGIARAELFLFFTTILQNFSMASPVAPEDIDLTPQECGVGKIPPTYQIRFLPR

[10] = target: Cytochrome P450 3A4 (Homo sapiens, UniProt P08684); assay: Inhibition of CYP3A4 (unknown origin); type: ADME
[11] = Trough plasma concentration C57BL/6 mouse at 100 mg/kg; type: ADME, organism-based; conditions: in vivo, read-out: Cmin
In short: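 C57BL/6-Foxp3-GFP reporter mice were dosed at 30 and 100 mg/kg/day for up to 7 days, with exposure determined at 100 mg/kg. The unbound Cmax and trough values were derived from total plasma levels. Treg readout was bioluminescence imaging 10 min after 3 mg luciferin ip, reported as radiance in photons/s/cm²/steradian.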

[12] = Half life in C57BL/6 mouse; type: ADME; conditions: in vivo

Cytochrome P450 3A4, sequence (P08684 whole entry): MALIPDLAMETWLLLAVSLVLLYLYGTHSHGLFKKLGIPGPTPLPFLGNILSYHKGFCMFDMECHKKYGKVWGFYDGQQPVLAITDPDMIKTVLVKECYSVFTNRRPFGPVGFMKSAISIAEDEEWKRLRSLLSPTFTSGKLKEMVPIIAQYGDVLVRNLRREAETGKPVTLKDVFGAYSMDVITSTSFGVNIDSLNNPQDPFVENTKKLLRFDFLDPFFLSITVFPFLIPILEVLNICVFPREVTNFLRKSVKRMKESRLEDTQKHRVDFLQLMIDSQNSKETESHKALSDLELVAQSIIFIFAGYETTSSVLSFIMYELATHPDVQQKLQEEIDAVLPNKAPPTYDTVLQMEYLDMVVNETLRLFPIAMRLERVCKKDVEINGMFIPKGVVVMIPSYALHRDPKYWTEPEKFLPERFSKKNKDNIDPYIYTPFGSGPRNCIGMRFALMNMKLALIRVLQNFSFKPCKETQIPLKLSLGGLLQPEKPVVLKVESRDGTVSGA
Cytochrome P450 2D6, sequence (P10635 whole entry): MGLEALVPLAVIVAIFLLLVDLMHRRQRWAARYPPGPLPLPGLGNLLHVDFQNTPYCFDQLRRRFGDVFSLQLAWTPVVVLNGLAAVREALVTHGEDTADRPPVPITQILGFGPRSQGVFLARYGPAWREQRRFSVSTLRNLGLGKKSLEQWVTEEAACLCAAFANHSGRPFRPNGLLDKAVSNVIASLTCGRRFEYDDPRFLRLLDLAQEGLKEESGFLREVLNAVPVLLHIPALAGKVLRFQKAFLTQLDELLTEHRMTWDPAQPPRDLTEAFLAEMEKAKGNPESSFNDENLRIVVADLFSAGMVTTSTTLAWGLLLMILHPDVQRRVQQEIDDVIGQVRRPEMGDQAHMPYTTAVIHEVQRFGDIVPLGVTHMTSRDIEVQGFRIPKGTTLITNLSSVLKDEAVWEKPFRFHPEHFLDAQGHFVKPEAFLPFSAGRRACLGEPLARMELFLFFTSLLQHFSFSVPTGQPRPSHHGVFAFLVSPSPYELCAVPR

Compound: CCn1c(-c2cnc(C)nc2)nc2c(N[C@H]3CCN(C(=O)C4CC4)C3)ncnc21
- fraction unbound [1]: 0.18
- fraction unbound [2]: 0.7
- CL [3]: 64 mL/min/kg
- pIC50 [4]: < 4.30
- pIC50 [5]: < 4.30
- concentration [6]: 103 nM
- AUC [7]: 133 µM·h
- pIC50 [8]: 8.18
- pIC50 [9]: < 4.30
- pIC50 [10]: < 4.30
- concentration [11]: 110 nM
- half-life [12]: 48 min
